The record followed here is ChEMBL document CHEMBL1154181 (J Med Chem, 2009).

The test system of one experiment is Mus musculus. The experiment can be described thus: Antinociceptive activity against radiant heat-induced nociception in icv dosed CD1 mouse assessed as increase in tail withdrawal latency measured after 15 to 120 mins postdose by tail flick test. Type of experiment: functional. Put shortly: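 Male CD-1 mice anesthetized with ketamine-xylazine (80 + 10 mg/kg ip). Dosed into the right lateral ventricle (+2 mm ML, −0.3 mm AP to bregma, 2 mm depth). Tail flick with radiant heat, cut-off 15 s. Latency read at 15–120 min as %MPE.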
As to `C=Cc1c(C)nn(CCCN2CCN(c3ccc(Cl)cc3)CC2)c(=O)c1N`, the ED50 is 15.4 µg.

Consider `Cc1ccc(N2CCN(CCCn3nc(-c4ccccc4)c(-c4csc(C)n4)c(N)c3=O)CC2)cc1`, for which the ED50 turned out to be 48.3 µg.

Take `Cc1ccc(N2CCN(CCn3nc(C)c(-c4ccn[nH]4)c(N)c3=O)CC2)cc1`: the ED50 was 16.9 µg.

Take `C=Cc1cnn(CCCN2CCN(c3ccc(C)cc3)CC2)c(=O)c1N`: the ED50 came to 25.1 µg.

`C=Cc1c(C)nn(CCCN2CCC(C)CC2)c(=O)c1N`: the ED50 came out at 26.4 µg.

For the compound `C=Cc1c(C)nn(CCN2CCN(c3ccc(C)cc3)CC2)c(=O)c1N`, the ED50 came to 26.1 µg.

Take `C=Cc1c(C)nn(CCCN2CCN(C)CC2)c(=O)c1N`: the ED50 was 8.7 µg.

`C=Cc1c(C)nn(CCCN2CCN(c3ccc(OC)cc3)CC2)c(=O)c1N`: the ED50 was 12.6 µg.

Take `Cc1ccc(N2CCN(CCCn3nc(C)ccc3=O)CC2)cc1`: the ED50 amounted to 13.8 µg.

With `C=Cc1c(C)nn(C)c(=O)c1NCCN1CCN(c2ccc(C)cc2)CC1`, the ED50 came out at 24.1 µg.

On to `C=Cc1sc(=O)n(CCCN2CCN(c3ccc(C)cc3)CC2)c1C`, for which the ED50 amounted to 5.1 µg.

For the compound `CN1CC[C@]23c4c5ccc(O)c4O[C@H]2[C@@H](O)C=C[C@H]3[C@H]1C5` [MORPHINE], the ED50 was 1.1 µg.

In the case of `Cc1ccc(N2CCN(CCCn3nc(C)cc(N)c3=O)CC2)cc1`, the ED50 worked out at 4.9 µg.

As for `C=Cc1c(C)nn(CCCN2CCN(c3cccc(C)c3)CC2)c(=O)c1N`, the ED50 is 51.55 µg.

Consider `C=Cc1c(C)nn(CCCN2CCN(c3cccc(Cl)c3)CC2)c(=O)c1N`, for which the ED50 came to 23.7 µg.

On to `Cc1ccc(N2CCN(CCn3nc(-c4ccccc4)c(-c4csc(C)n4)c(N)c3=O)CC2)cc1`, for which the ED50 is 25.1 µg.

Regarding `C=Cc1c(C)nn(CCCN2CCN(c3cccc(OC)c3)CC2)c(=O)c1N`, the ED50 amounted to 72.6 µg.

For the compound `C=Cc1c(C)nn(CCN2CCN(c3ccc(OC)cc3)CC2)c(=O)c1N`, the ED50 is 11.9 µg.

Consider `Cc1ccc(N2CCN(CCCn3cc(-c4ccncc4)cc(N)c3=O)CC2)cc1`, for which the ED50 was determined as 7.6 µg.

A further experiment deals with Mus musculus. The experiment can be described thus: Antinociceptive activity against radiant heat-induced nociception in po dosed CD1 mouse assessed as increase in tail withdrawal latency measured after 15 to 120 mins postdose by tail flick test. Type of experiment: functional. Put shortly: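 Male CD-1 mice, 25–30 g; oral dosing. Radiant heat focused 3–4 cm from tail tip of hand-restrained mice; tail withdrawal latency recorded, cutoff 15 s at 15 V. Baseline = mean of three readings 15 min apart; latency at 15–120 min.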
For orientation: In hot-plate and tail-flick tests a longer latency is read as antinociception.
As for `CN1CC[C@]23c4c5ccc(O)c4O[C@H]2[C@@H](O)C=C[C@H]3[C@H]1C5` [MORPHINE], the ED50 was found to be 3.5 mg/kg.

A further experiment relates to Mus musculus. The experiment can be described thus: Antinociceptive activity against thermal nociception in po dosed CD1 mouse assessed as increase in latency period to elicit jumping or hind paw licking measured after 15 to 90 mins postdose by hot plate method. The class given is functional.
For `CN1CC[C@]23c4c5ccc(O)c4O[C@H]2[C@@H](O)C=C[C@H]3[C@H]1C5` [MORPHINE], the ED50 worked out at 6.9 mg/kg.
